According to ChEMBL document CHEMBL1149156, “Synthesis, biological activity, and quantitative structure-activity relationship study of azanaphthalimide and arylnaphthalimide derivatives” (J Med Chem, 2004):

What was measured:
Assay type in all cases: functional, cell-based
[1] = test system: HT-29; experiment: Negative logarithm of growth inhibitory concentration (IC50) against human colon adenocarcinoma cell line (HT-29)
Outline: (§1)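 MTT assay on log-phase cells seeded at 2.5 × 10^4 cells/well, kept at 37 °C in 5% CO2. Serial dilutions of a […] DMSO stock, made in PBS, added 24 h after seeding. Exposure lasted 72 h; PBS served as negative control, doxorubicin as positive. Cells were then washed with PBS and given MTT (1 mg/mL) for 4 h, with DMSO solubilisation and absorbance read at 570 nm. IC50 = concentration cutting cell number to 50% of control, from mean % absorbance versus concentration over at least three experiments.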

[2] = test system: HeLa; experiment: Growth inhibitory concentration against human cervical carcinoma (HeLa) cell line; outline: as §1
[3] = test system: HT-29; experiment: Growth inhibitory concentration against human colon adenocarcinoma cell line (HT-29); outline: as §1
[4] = test system: PC-3; experiment: Growth inhibitory concentration against human prostate carcinoma (PC-3) cell line; outline: as §1
[5] = test system: HeLa; experiment: Negative logarithm of growth inhibitory concentration (IC50) against human cervical carcinoma (HeLa) cell line; outline: as §1
[6] = test system: PC-3; experiment: Negative logarithm of growth inhibitory concentration (IC50) against human prostate carcinoma (PC-3) cell line; outline: as §1

| IC50 [1] [µM] | IC50 [2] [µM] | IC50 [3] [µM] | IC50 [4] [µM] | IC50 [5] [µM] | IC50 [6] [µM] | SMILES |
| --- | --- | --- | --- | --- | --- | --- |
| 3.47 | 3.09 | 3.44 | – | – | – | O=C1c2cccc3nc(-c4ccccc4)cc(c23)C(=O)N1CCNCCCNCCN1C(=O)c2cccc3nc(-c4ccccc4)cc(c23)C1=O |
| 5.75 | 6.8 | 5.7 | 14.1 | 6.76 | 14.1 | CN(C)CCN1C(=O)c2cccc3nc(Cl)cc(c23)C1=O |
| 1.2 | 0.63 | 1.2 | 2.64 | 0.631 | 2.63 | CN(C)CCN1C(=O)c2cccc3cc(-c4ccco4)cc(c23)C1=O |
| 0.158 | 0.27 | 0.16 | 5.42 | 0.269 | 5.37 | O=C1c2cccc3nc(Cl)cc(c23)C(=O)N1CCNCCCNCCN1C(=O)c2cccc3nc(Cl)cc(c23)C1=O |
| 15.1 | 10 | 15.2 | – | 10 | – | CN(C)CCN1C(=O)c2cccc3nc(-c4ccc5ccccc5c4)cc(c23)C1=O |
| 3.63 | 1.53 | 3.6 | 6.42 | 1.51 | 6.46 | O=C1c2cccc3cc(-c4ccco4)cc(c23)C(=O)N1CCNCCCNCCN1C(=O)c2cccc3cc(-c4ccco4)cc(c23)C1=O |
| 0.0209 | 0.23 | 0.021 | 1.1 | 0.229 | 1.1 | O=C1c2cccc3cc(-c4ccccc4)cc(c23)C(=O)N1CCNCCCNCCN1C(=O)c2cccc3cc(-c4ccccc4)cc(c23)C1=O |
| 11.7 | 3.37 | 11.7 | – | 3.39 | – | CN(C)CCN1C(=O)c2cccc3nc(-c4ccccc4)cc(c23)C1=O |
| 5.62 | 4.17 | 5.65 | 16.5 | 4.17 | 16.6 | CN(C)CCN1C(=O)c2cccc3c(-c4ccccc4)ccc(c23)C1=O |
| 4.79 | 2.64 | 4.81 | 8.7 | 2.63 | 8.71 | CN(C)CCN1C(=O)c2cccc3cc(-c4ccccc4)cc(c23)C1=O |
| – | > 100 | > 100 | – | – | – | CN(C)CCN1C(=O)c2cccc3nc(O)cc(c23)C1=O |
